In brackets after ≈: the same amount, converted by molar mass. One block for each compound: values may come before it. Activity calls are given as the source filed them. The calls are words filed in the database; no cut-off is given here.
Tests used:
[1] = Chemical stability of the compound; assay type: physicochemical
[2] = Distribution coefficient between octanol and sodium phosphate buffer, logD of the compound in pH 7.4 buffer by LC-MS/MS-based shake flask method
[3] = target: T1, Arachidonate 5-lipoxygenase-activating protein (Homo sapiens, UniProt P20292); experiment: Inhibition of [3H]MK0591 binding to human FLAP expressed in […] cell membranes measured after 60 to 80 mins by scintillation counting method
T1 sequence (P20292 whole entry): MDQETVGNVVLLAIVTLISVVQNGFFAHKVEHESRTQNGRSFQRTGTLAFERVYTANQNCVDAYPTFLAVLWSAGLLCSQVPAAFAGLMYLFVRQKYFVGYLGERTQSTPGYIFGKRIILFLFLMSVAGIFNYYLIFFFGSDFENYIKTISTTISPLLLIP

[4] = Genotoxicity in Salmonella typhimurium by Ames test; assay type: toxicity; conditions: salmonella enterica subsp. enterica serovar typhimurium
How it was run: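 Two-strain Salmonella Ames test, with and without metabolic activation by rat liver S9 fraction; applied to amino pyrazole building blocks present in the series.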

[5] = target: T2, Arachidonate 5-lipoxygenase-activating protein (Homo sapiens) (UniProt P20292); experiment: (§1) Inhibition of FLAP in human whole blood assessed as reduction in calcium ionophore-stimulated LTB4 production preincubated for 30 mins followed by calcium ionophore stimulation and measured after 20 mins by EIA; assay type: tissue-based
T2 sequence (whole entry): T1 sequence (P20292 whole entry)

[6] = target: T1, Arachidonate 5-lipoxygenase-activating protein; experiment: as §1; assay type: tissue-based
Homo sapiens = experiment: Suppression of calcium ionophore-stimulated LTB4 production in CAD patient whole blood at 100 mg administered daily during phase 2 study for 12 weeks by ELISA relative to baseline; assay type: functional
[7] = Apparent permeability across apical to basolateral side in human Caco2 cells; conditions: Caco-2
[8] = Half-life in Beagle dog at 0.004 to 0.1 umol/kg, iv or 0.1 to 1 umol/kg, po via gavage measured up to 79 hrs; assay type: ADME, organism-based, Canis lupus familiaris; conditions: in vivo
L5178Y = experiment: Genotoxicity in mouse L5178Y cells by micronucleus Assay; assay type: toxicity, cell-based
Bile salt export pump = Bile salt export pump (Homo sapiens, UniProt O95342); experiment: Inhibition of recombinant human BSEP expressed in baculovirus infected Sf21 insect cell vesicles assessed as reduction in NBD-taurocholate uptake by fluorescence assay; assay type: ADME
[9] = target: Potassium voltage-gated channel subfamily A member 5 (Homo sapiens, UniProt P22460); experiment: Inhibition of human Kv1.5 by Ion-work electrophysiology assay
[10] = target: Voltage-dependent T-type calcium channel subunit alpha-1H (Homo sapiens) (UniProt O95180); experiment: Inhibition of human Cav3.2 by Ion-work electrophysiology assay
[11] = Volume of distribution in Beagle dog at 0.004 to 0.1 umol/kg, iv or 0.1 to 1 umol/kg, po via gavage measured up to 79 hrs; assay type: ADME, organism-based, Canis lupus familiaris; conditions: in vivo
[12] = Selectivity ratio of inhibition of COX-1 in human whole blood to Inhibition of 5-lipoxygenase (unknown origin)
[13] = Clearance in Beagle dog at 0.004 to 0.1 umol/kg, iv or 0.1 to 1 umol/kg, po via gavage measured up to 79 hrs; assay type: ADME, organism-based, Canis lupus familiaris; conditions: in vivo
[14] = target: Potassium/sodium hyperpolarization-activated cyclic nucleotide-gated channel 4 (Homo sapiens, UniProt Q9Y3Q4); experiment: Inhibition of human HCN4 by Ion-work electrophysiology assay
HepG2 = experiment: Induction of mitochondrial impairment in human HepG2 cells incubated for 24 hrs by CellTiter-Glo Luminescent Cell Viability Assay; assay type: cell-based; conditions: hepg2, 24 h
[15] = Protein binding in human plasma assessed as unbound fraction by LC-MS based equilibrium dialysis analysis; assay type: ADME, cell-free
Canis familiaris = species on record: Canis familiaris; experiment: Ex vivo inhibition of FLAP in Beagle dog assessed as reduction in ionophore-stimulated LTB4 production by EIA; assay type: functional, organism-based; conditions: Canis lupus familiaris
[16] = Metabolic stability in human hepatocytes assessed as parent compound remaining; assay type: ADME, cell-based, Hepatocyte
[17] = target: Aryl hydrocarbon receptor (Homo sapiens, UniProt P35869); experiment: Agonist activity at AhR in human HepG2 cells assessed as induction of CYP1A1 activity at 0.001 to 30 uM measured after 24 hrs by immunocytochemistry analysis; assay type: ADME, cell-based; conditions: hepg2, 24 h
[18] = target: Sodium channel protein type 5 subunit alpha (Homo sapiens, UniProt Q14524); experiment: Inhibition of human NaV1.5 by Ion-work electrophysiology assay
Sequence of Sodium channel protein type 5 subunit alpha (Q14524 whole entry): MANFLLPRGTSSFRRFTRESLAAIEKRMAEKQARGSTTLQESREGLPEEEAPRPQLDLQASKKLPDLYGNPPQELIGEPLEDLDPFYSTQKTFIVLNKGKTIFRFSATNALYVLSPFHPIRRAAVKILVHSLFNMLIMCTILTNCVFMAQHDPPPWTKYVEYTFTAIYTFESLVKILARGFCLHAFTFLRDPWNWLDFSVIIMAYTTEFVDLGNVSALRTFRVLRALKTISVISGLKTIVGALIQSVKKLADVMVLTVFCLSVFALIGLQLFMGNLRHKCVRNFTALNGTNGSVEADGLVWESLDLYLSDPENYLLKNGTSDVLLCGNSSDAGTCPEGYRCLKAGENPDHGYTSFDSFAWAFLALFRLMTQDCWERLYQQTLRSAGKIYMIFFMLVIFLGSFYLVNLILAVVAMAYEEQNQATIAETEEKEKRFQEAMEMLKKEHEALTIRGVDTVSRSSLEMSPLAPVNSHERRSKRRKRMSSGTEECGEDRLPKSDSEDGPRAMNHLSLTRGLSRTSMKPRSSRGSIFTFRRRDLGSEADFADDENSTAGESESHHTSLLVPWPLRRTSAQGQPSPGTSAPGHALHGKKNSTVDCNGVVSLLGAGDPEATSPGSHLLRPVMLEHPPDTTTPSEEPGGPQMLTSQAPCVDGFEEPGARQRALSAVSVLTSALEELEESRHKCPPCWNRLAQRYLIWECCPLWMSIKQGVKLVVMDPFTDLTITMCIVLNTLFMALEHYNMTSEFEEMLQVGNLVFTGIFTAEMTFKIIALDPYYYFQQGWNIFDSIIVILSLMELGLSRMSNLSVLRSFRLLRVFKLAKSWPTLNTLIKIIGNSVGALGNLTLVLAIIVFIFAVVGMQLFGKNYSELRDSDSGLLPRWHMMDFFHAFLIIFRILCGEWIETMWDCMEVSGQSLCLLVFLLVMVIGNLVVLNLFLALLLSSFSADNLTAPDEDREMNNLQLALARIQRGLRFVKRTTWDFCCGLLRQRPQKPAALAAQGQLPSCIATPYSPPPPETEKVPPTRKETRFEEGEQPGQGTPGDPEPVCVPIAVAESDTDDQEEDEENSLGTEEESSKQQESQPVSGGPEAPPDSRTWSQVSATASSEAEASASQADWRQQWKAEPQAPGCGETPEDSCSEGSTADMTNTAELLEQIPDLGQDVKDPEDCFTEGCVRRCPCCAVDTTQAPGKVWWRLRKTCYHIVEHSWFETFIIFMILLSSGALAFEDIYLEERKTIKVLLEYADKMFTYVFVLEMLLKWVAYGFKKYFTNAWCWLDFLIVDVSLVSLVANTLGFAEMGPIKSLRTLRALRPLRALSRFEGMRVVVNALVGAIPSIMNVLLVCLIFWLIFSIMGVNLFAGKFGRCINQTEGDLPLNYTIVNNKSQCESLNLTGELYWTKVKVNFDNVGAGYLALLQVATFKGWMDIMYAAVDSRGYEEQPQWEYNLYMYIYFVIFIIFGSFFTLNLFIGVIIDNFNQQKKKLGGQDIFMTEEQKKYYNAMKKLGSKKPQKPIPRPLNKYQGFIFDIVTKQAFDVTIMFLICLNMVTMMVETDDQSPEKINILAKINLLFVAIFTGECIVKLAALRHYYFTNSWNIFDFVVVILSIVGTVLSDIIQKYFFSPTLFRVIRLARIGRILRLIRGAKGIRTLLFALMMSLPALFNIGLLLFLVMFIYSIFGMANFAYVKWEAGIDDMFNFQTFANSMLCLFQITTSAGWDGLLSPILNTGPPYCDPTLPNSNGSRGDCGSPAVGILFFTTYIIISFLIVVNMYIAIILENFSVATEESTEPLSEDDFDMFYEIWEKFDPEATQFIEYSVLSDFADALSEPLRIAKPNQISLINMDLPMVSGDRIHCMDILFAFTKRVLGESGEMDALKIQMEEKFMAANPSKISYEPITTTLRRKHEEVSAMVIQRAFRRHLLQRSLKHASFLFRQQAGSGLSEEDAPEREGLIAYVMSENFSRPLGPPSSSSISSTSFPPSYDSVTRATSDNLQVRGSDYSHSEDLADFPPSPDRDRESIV

[19] = Clearance in po or iv dosed Sprague-Dawley rat; assay type: ADME, organism-based; conditions: in vivo
[20] = target: Polyunsaturated fatty acid 5-lipoxygenase (Homo sapiens, UniProt P09917); experiment: Inhibition of 5-lipoxygenase (unknown origin)
[21] = Ratio of drug level in blood to plasma in human at 10 uM incubated for 30 mins by LC-MS/MS analysis; assay type: ADME, cell-free
[22] = Drug absorption in Beagle dog at 0.004 to 0.1 umol/kg, iv or 0.1 to 1 umol/kg, po via gavage measured up to 79 hrs; assay type: ADME, organism-based, Canis lupus familiaris; conditions: in vivo
[23] = Intrinsic clearance in cryopreserved human hepatocytes assessed as per million cells at 1 uM measured up to 60 mins by LC-MS/MS analysis; assay type: ADME, cell-based, Hepatocyte; conditions: read-out: CLH
[24] = Protein binding in Sprague-Dawley rat plasma assessed as unbound fraction by LC-MS based equilibrium dialysis analysis; assay type: ADME, cell-free
[25] = target: Polyunsaturated fatty acid lipoxygenase ALOX12 (Homo sapiens, UniProt P18054); experiment: Inhibition of 12-lipoxygenase (unknown origin)
[26] = Volume of distribution at steady state in po or iv dosed Sprague-Dawley rat; assay type: ADME, organism-based; conditions: in vivo, read-out: Vdss
[27] = Bioavailability in po dosed Sprague-Dawley rat; assay type: ADME, organism-based; conditions: in vivo
physchem = conditions: phosphate buffer, pH 7.4
[28] = Cytotoxicity against human THLE cells incubated for 24 hrs by MTS assay; assay type: cell-based
[29] = target: ATP-binding cassette sub-family C member 2 (Rattus norvegicus, UniProt Q63120); experiment: Inhibition of Sprague-Dawley rat Mrp2 expressed in baculovirus infected Sf21 insect cell vesicles assessed as reduction in CDF uptake by fluorescence assay
[30] = target: Voltage-gated inwardly rectifying potassium channel KCNH2 (Homo sapiens, UniProt Q12809); experiment: Inhibition of human ERG by high-throughput electrophysiology assay
[31] = target: Prostaglandin G/H synthase 2 (Homo sapiens, UniProt P35354); experiment: Inhibition of COX-2 in human whole blood assessed as reduction in LPS-stimulated prostaglandin E2 production preincubated for 15 mins followed by LPS stimulation and measured after overnight incubation by EIA; assay type: tissue-based
Sequence of Prostaglandin G/H synthase 2 (P35354 whole entry): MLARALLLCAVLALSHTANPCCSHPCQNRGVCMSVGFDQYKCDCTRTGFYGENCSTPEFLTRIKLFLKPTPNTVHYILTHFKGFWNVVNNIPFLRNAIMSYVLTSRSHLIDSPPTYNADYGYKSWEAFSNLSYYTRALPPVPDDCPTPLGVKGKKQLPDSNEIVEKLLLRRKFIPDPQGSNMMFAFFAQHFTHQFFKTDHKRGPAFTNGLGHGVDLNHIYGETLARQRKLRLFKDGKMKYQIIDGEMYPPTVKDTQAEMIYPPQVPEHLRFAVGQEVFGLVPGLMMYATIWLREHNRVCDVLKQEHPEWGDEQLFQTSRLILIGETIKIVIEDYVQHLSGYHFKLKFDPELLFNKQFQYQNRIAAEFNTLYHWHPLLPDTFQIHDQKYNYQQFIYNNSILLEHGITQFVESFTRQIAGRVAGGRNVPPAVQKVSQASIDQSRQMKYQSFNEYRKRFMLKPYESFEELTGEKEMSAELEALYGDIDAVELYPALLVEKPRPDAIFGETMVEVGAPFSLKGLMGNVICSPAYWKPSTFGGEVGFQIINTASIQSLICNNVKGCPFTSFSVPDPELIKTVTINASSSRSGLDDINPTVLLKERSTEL

[32] = Oral bioavailability in Beagle dog at 0.1 to 1 umol/kg administered twice daily via gavage for 3 days and measured up to 79 hrs; assay type: ADME, organism-based, Canis lupus familiaris; conditions: in vivo
[33] = Selectivity ratio of inhibition of COX-2 in human whole blood to Inhibition of 5-lipoxygenase (unknown origin)
[34] = target: Polyunsaturated fatty acid lipoxygenase ALOX15 (Homo sapiens, UniProt P16050); experiment: Inhibition of 15-lipoxygenase (unknown origin)
[35] = target: Kv channel-interacting protein 2/Potassium voltage-gated channel subfamily D member 3 (Homo sapiens, UniProt Q9UK17+Q9NS61); experiment: Inhibition of human Kv4.3/KChIP2 by Ion-work electrophysiology assay; assay type: protein-complex assay
[36] = Inhibition of phospholipidosis in rat H42EC3 cells assessed as reduction in NBD-PE accumulation by SYTOX orange staining-based high content imaging analysis; assay type: cell-based
CYP450 = CYP450 (Homo sapiens, UniProt P04798+P05177+P05181+P08684+P10632+P10635+P11509+P11712+P13584+P20813+P20815+P20853+P24462+P24903+P33260+P33261+P51589+P78329+P98187+Q02928+Q08477+Q16678+Q16696+Q5TCH4+Q6VVX0+Q7Z449+Q8TAV3+Q96SQ9+Q9HB55); experiment: Inhibition of CYP450 assessed as maximum reduction in metabolite formation using coumarin based substrate by fluorescence assay; assay type: ADME, protein assay; conditions: probe coumarin based substrate
[37] = Half-life in po or iv dosed Sprague-Dawley rat; assay type: ADME, organism-based; conditions: in vivo
[38] = Inhibition of FLAP in Beagle dog whole blood assessed as reduction in calcium ionophore-stimulated LTB4 production preincubated for 30 mins followed by calcium ionophore stimulation and measured after 20 mins by EIA; assay type: tissue-based; conditions: Canis lupus familiaris
[39] = target: Prostaglandin G/H synthase 1 (Homo sapiens, UniProt P23219); experiment: Inhibition of COX-1 in human whole blood assessed as reduction in calcium ionophore-stimulated thromboxane B2 production preincubated for 30 mins followed by calcium ionophore stimulation and measured after 20 mins by EIA; assay type: tissue-based
Sequence of Prostaglandin G/H synthase 1 (P23219 whole entry): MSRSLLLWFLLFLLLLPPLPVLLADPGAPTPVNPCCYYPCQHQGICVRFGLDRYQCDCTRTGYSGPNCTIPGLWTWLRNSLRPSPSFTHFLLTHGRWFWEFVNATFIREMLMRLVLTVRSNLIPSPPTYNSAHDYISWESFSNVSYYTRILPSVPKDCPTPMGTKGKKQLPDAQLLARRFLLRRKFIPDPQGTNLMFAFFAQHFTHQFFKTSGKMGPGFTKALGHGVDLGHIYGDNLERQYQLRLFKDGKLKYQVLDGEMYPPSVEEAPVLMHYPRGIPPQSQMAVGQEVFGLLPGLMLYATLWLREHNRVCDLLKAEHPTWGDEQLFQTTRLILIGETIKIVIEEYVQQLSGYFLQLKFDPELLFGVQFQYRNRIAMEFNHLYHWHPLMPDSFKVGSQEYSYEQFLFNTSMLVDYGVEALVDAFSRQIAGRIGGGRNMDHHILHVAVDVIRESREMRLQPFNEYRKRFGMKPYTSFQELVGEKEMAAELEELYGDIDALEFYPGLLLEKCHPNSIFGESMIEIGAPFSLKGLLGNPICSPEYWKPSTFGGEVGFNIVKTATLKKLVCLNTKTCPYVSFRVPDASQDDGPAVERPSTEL

[40] = target: Potassium voltage-gated channel subfamily E member 1 (Homo sapiens, UniProt P15382); experiment: Inhibition of human IKs by IonWork electrophysiology method
[41] = target: T2, Arachidonate 5-lipoxygenase-activating protein (Homo sapiens); experiment: (§2) Inhibition of FLAP in human whole blood assessed as reduction in calcium ionophore-stimulated LTB4 production preincubated for 4 hrs followed by calcium ionophore stimulation and measured after 20 mins by EIA; assay type: tissue-based
[42] = target: T1, Arachidonate 5-lipoxygenase-activating protein; experiment: as §2; assay type: tissue-based
Cytochrome P450 1A2 = Cytochrome P450 1A2 (Homo sapiens, UniProt P05177); experiment: Inhibition of recombinant human CYP1A2 assessed as maximum reduction in metabolite formation using coumarin based substrate by fluorescence assay; assay type: ADME
hERG (KCNH2) = hERG (KCNH2) (Homo sapiens, UniProt Q12809); experiment: Inhibition of human ERG at 10 uM high-throughput electrophysiology assay relative to control
Sequence of hERG (KCNH2) (Q12809 whole entry): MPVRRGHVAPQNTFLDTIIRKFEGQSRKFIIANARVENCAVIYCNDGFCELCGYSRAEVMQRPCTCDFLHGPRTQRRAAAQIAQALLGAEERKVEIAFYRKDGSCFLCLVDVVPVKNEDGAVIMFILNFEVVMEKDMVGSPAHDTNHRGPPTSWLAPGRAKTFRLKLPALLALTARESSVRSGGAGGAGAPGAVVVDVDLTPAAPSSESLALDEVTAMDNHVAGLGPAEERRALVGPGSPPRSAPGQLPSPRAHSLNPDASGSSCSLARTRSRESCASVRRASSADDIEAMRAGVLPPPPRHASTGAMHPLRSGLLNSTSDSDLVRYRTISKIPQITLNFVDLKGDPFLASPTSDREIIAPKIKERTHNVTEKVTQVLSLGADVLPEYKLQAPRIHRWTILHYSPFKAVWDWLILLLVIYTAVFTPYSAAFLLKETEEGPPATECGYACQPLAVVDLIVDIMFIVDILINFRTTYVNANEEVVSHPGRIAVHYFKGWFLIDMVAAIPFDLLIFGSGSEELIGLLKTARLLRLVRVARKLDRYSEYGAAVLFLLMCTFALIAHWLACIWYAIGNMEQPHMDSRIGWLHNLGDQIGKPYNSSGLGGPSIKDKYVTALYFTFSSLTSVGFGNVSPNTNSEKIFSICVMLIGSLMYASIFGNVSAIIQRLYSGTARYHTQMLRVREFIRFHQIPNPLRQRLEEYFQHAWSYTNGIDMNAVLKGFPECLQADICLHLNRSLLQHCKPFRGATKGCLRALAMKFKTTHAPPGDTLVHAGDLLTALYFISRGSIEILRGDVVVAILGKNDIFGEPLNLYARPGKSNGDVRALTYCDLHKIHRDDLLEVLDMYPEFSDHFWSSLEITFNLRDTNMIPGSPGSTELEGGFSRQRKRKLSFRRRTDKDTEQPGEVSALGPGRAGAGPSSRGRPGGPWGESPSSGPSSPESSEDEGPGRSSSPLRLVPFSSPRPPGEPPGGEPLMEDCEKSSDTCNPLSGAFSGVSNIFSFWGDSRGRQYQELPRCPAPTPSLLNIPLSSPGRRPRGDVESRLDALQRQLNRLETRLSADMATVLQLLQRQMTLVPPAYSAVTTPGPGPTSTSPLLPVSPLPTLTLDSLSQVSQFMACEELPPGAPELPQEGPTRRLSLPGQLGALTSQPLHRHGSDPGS

Cytochrome P450 2C9 = Cytochrome P450 2C9 (Homo sapiens, UniProt P11712); experiment: Inhibition of recombinant human CYP2C9 expressed in Escherichia coli assessed as maximum reduction in metabolite formation using coumarin based substrate by fluorescence assay; assay type: ADME
Sequence of Cytochrome P450 2C9 (P11712 whole entry): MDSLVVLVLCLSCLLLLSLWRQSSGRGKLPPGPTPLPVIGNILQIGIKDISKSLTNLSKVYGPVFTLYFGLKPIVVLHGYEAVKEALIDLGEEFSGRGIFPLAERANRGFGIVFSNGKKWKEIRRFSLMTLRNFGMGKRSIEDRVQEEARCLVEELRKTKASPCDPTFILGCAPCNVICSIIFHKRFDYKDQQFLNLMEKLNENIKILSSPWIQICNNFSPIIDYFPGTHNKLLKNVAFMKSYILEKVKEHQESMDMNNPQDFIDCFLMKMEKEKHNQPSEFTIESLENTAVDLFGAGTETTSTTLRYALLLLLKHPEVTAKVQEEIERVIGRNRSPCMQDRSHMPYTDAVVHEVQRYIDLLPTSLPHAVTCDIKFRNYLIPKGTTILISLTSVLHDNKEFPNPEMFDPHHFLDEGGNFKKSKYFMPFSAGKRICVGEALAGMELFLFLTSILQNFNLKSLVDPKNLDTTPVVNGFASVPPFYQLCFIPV

SMILES: Cn1cc(NC(=O)[C@@H]2CCCC[C@H]2C(=O)c2ccc(-c3ccn[nH]3)cc2)c(OC(F)F)n1
- Stability [1]: Unstable
- logD [2]: 3

SMILES: C[C@H](C#Cc1ccc(Cc2ccc(F)cc2)s1)N(O)C(N)=O [ATRELEUTON]
- inhibition (INH) (Homo sapiens): 80%

SMILES: CC(C)(O)CNC(=O)c1cnc(NC(=O)[C@@H]2CCCC[C@H]2C(=O)c2ccc(-c3cc[nH]n3)cc2)cn1 (racemic)
- Papp A→B [7]: 3 ×10⁻⁶ cm/s
- IC50 [3]: 15.8 nM
- fpIC50 [41]: 8.3
- IC50 [42]: 100 nM
- hepatocyte CLint at 1 µM [23]: 4 µL/min/1e6 cells
- IC50 (Cytochrome P450 1A2): 10000 nM
- solubility at 24 h (physchem): 111 µM (≈ 54.5 µg/mL)
- inhibition at 10 µM (hERG (KCNH2)): 22%
- logD [2]: 3.2

SMILES: Cc1cc(-c2ccc(C(=O)[C@@H]3CCCC[C@H]3C(=O)Nc3cn(C)nc3C#N)cc2)n[nH]1
- Papp A→B [7]: 27 ×10⁻⁶ cm/s
- IC50 (Cytochrome P450 2C9): 7940 nM
- Activity [4]: Non-Toxic
- hepatocyte CLint at 1 µM [23]: 6 µL/min/1e6 cells
- fpIC50 [5]: 8.5
- solubility at 24 h (physchem): 25 µM (≈ 10.4 µg/mL)
- inhibition at 10 µM (hERG (KCNH2)): 23%
- logD [2]: 3.5

Second part, led by results:

- IC50 [3]: 10 nM
- fpIC50 [5]: 8.5
- IC50 [6]: 63.1 nM
- logD [2]: 3.5
SMILES: Cc1cc(-c2ccc(C(=O)[C@@H]3CCCC[C@H]3C(=O)Nc3cn(C)nc3C(F)F)cc2)n[nH]1
- Activity [4]: Toxic

- Papp A→B [7]: 20 ×10⁻⁶ cm/s
- IC50 [3]: 63.1 nM
- half-life [8]: 3.4 h
- inhibition (INH) [9]: Not Active
- inhibition [10]: inactive
- Vd [11]: 0.98 L/kg
- clearance [13]: 3.33 mL/min/kg
- inhibition (INH) [14]: Not Active
- fraction unbound [15]: 0.11
- IC50 (Canis familiaris): 34 nM
- Stability [16]: 72%
- Activity [17]: Not Active
- clearance [19]: 6 mL/min/kg
- inhibition (INH) [20]: Not Active
- blood plasma ratio at 0.5 h, 10 µM [21]: 0.74
- ka [22]: 5.3 h⁻¹
- hepatocyte CLint at 1 µM [23]: 4 µL/min/1e6 cells
- fraction unbound [24]: 0.043
- fpIC50 [5]: 8.1
- IC50 [6]: 63.1 nM
- inhibition (INH) [25]: Not Active
- Vd [26]: 0.83 L/kg
- bioavailability [27]: 47%
- solubility at 24 h (physchem): 225 µM (≈ 91.2 µg/mL)
- inhibition (INH) [29]: Not Active
- logD [2]: 3
- inhibition (INH) [31]: Not Active
- bioavailability [32]: 51%
- inhibition (INH) [34]: Not Active
- inhibition (INH) [35]: Not Active
- IC50 (CYP450): > 25100 nM
- half-life [37]: 4.5 h
- IC50 [38]: 28 nM
- inhibition (INH) [39]: Not Active
- inhibition (INH) [40]: Not Active
SMILES: Cc1cc(-c2ccc(C(=O)[C@@H]3CCCC[C@H]3C(=O)Nc3cn(C)nc3C)cc2)n[nH]1
- Activity (L5178Y): Non-Toxic
- IC50 (Bile salt export pump): 120000 nM
- Selectivity ratio [12]: >= 100
- Activity (HepG2): Non-Toxic
- inhibition (Canis familiaris): Dose-dependent effect
- inhibition (INH) [18]: Not Active
- Activity [4]: Non-Toxic
- Activity [28]: Non-Toxic
- IC50 [30]: > 100000 nM
- Selectivity ratio [33]: >= 100
- EC50 [36]: 32000 nM

Source: ChEMBL document CHEMBL4350955, “Novel Chemical Series of 5-Lipoxygenase-Activating Protein Inhibitors for Treatment of Coronary Artery Disease” (J Med Chem, 2019)
